Measured values published in publication PMC6682128 (ACS Omega, 2019).

Assays:
[1] = test system: HCV genotype 1b (strain Con1) replicon; assay: HCV genotype 1b replicon luciferase assay in Huh5-2 cells; type: cell-based, Hepatitis C virus; details: EC50 comparison
Cytotoxicity assay [2] = type: cell-based; details: human
Summary of the method: (§1)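 Replicon cells (Huh5-2, Huh7.5-3a or Huh7.5-4a) were seeded at 10^4 per well and grown 24 h in complete DMEM. They were then exposed for three days to serial dilutions of test compound or DMSO solvent. Lysates were assayed for ATP by chemiluminescence, normalised to Bradford total protein. CC50 was obtained by nonlinear regression against log concentration.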

Cytotoxicity assay [3] = type: cell-based; details: human, Huh7.5-3a (S52) replicon cells
Summary of the method: as §1

[4] = test system: Huh7.5-4a (ED43) replicon cells; assay: Cytotoxicity assay; type: cell-based, human; details: ATP levels
Summary of the method: as §1

[5] = test system: HCV genotype 1b (+) strand RNA; assay: HCV RNA quantification by RT-qPCR in Huh5-2 replicon cells; type: cell-based, Hepatitis C virus; details: 0.05 nM compound, Huh5-2 cells, normalized to YWHAZ
HCV NS5A (Con1) = type: cell-based, Hepatitis C virus; details: Huh5-2 cells; for cell viability (nuclei staining with propidium iodide): 0.5 and 0.05 nM; for NS5A protein levels by indirect immunofluorescence: highest compound concentration used (0.5 nM)

Row | SMILES | CC50 at 3 days (Cytotoxicity assay [2]) | CC50 at 3 days (Cytotoxicity assay [3]) | CC50, genotype 4a (ED43) [4] | other results
1 | CCOC(=O)N[C@H](C(=O)N1CCC[C@H]1C(=O)Nc1ccc(C#CC#Cc2ccc(NC(=O)[C@@H]3CCCN3C(=O)[C@@H](NC(=O)OCC)C(C)C)cc2)cc1)C(C)C [1b, Diethyl((2S,2′S)-((2S,2′S)-(((buta-1,3-diyne-1,4-diylbis(4,1-phenylene))bis(azanediyl))bis(carbonyl))bis(pyrrolidine-2,1-diyl))bis(3-methyl-1-oxobutane-1,2-diyl))dicarbamate] | 2.58 µM | – | – | fold more active than compound 1n [1]: 3 fold
2 | CC(C)[C@H](NC(=O)OCc1ccccc1)C(=O)N1CCC[C@H]1C(=O)Nc1ccc(C#CC#Cc2ccc(NC(=O)[C@@H]3CCCN3C(=O)[C@@H](NC(=O)OCc3ccccc3)C(C)C)cc2)cc1 [1e, Dibenzyl((2S,2′S)-((2S,2′S)-(((buta-1,3-diyne-1,4-diylbis(4,1-phenylene))bis(azanediyl))bis(carbonyl))bis(pyrrolidine-2,1-diyl))bis(3-methyl-1-oxobutane-1,2-diyl))dicarbamate] | > 20 µM | – | – | fold less active than compound 1b [1]: 28 fold
3 | COC(=O)N[C@H](C(=O)N1CCC[C@H]1C(=O)Nc1cccc(C#CC#Cc2cccc(NC(=O)[C@@H]3CCCN3C(=O)[C@@H](NC(=O)OC)C(C)C)c2)c1)C(C)C [2a, Dimethyl((2S,2′S)-((2S,2′S)-(((buta-1,3-diyne-1,4-diylbis(3,1-phenylene))bis(azanediyl))bis(carbonyl))bis(pyrrolidine-2,1-diyl))bis(3-methyl-1-oxobutane-1,2-diyl))dicarbamate] | > 200 µM | > 200 µM | >200 000 nM | –
4 | CC(C)[C@H](NC(=O)OCc1ccccc1)C(=O)N1CCC[C@H]1C(=O)Nc1cccc(C#CC#Cc2cccc(NC(=O)[C@@H]3CCCN3C(=O)[C@@H](NC(=O)OCc3ccccc3)C(C)C)c2)c1 [2e, Dibenzyl((2S,2′S)-((2S,2′S)-(((buta-1,3-diyne-1,4-diylbis(3,1-phenylene))bis(azanediyl))bis(carbonyl))bis(pyrrolidine-2,1-diyl))bis(3-methyl-1-oxobutane-1,2-diyl))dicarbamate] | > 10 µM | – | – | fold less active than 2b [1]: 22 fold
5 | CCOC(=O)N[C@@H](CC(C)C)C(=O)N1CCC[C@H]1C(=O)Nc1cccc(C#CC#Cc2cccc(NC(=O)[C@@H]3CCCN3C(=O)[C@H](CC(C)C)NC(=O)OCC)c2)c1 [2f, Diethyl((2S,2′S)-((2S,2′S)-(((buta-1,3-diyne-1,4-diylbis(3,1-phenylene))bis(azanediyl))bis(carbonyl))bis(pyrrolidine-2,1-diyl))bis(4-methyl-1-oxopentane-1,2-diyl))dicarbamate] | > 200 µM | > 200 µM | >200 000 nM | HCV RNA replication reduced to (relative to control) [5]: ~90%; cell viability (nuclei staining with propidium iodide) (HCV NS5A (Con1)): not affected; NS5A protein levels by indirect immunofluorescence (HCV NS5A (Con1)): almost undetectable levels
6 | CCOC(=O)N[C@H](C(=O)N1CCC[C@@H]1C(=O)Nc1cccc(C#CC#Cc2cccc(NC(=O)[C@H]3CCCN3C(=O)[C@@H](NC(=O)OCC)C(C)C)c2)c1)C(C)C [2j, Diethyl((2S,2′S)-((2R,2′R)-(((buta-1,3-diyne-1,4-diylbis(3,1-phenylene))bis(azanediyl))bis(carbonyl))bis(pyrrolidine-2,1-diyl))bis(3-methyl-1-oxobutane-1,2-diyl))dicarbamate] | > 10 µM | – | – | –
7 | CCOC(=O)N[C@@H](C(=O)N1CCC[C@@H]1C(=O)Nc1cccc(C#CC#Cc2cccc(NC(=O)[C@H]3CCCN3C(=O)[C@H](NC(=O)OCC)C(C)C)c2)c1)C(C)C [2k, Diethyl((2R,2′R)-((2R,2′R)-(((buta-1,3-diyne-1,4-diylbis(3,1-phenylene))bis(azanediyl))bis(carbonyl))bis(pyrrolidine-2,1-diyl))bis(3-methyl-1-oxobutane-1,2-diyl))dicarbamate] | > 10 µM | – | – | –
8 | CCOC(=O)N[C@@H](CC(C)C)C(=O)N1CCC[C@@H]1C(=O)Nc1cccc(C#CC#Cc2cccc(NC(=O)[C@H]3CCCN3C(=O)[C@H](CC(C)C)NC(=O)OCC)c2)c1 [2l, Diethyl((2S,2′S)-((2R,2′R)-(((buta-1,3-diyne-1,4-diylbis(3,1-phenylene))bis(azanediyl))bis(carbonyl))bis(pyrrolidine-2,1-diyl))bis(4-methyl-1-oxopentane-1,2-diyl))dicarbamate] | > 10 µM | – | – | –
9 | CCOC(=O)N[C@H](CC(C)C)C(=O)N1CCC[C@@H]1C(=O)Nc1cccc(C#CC#Cc2cccc(NC(=O)[C@H]3CCCN3C(=O)[C@@H](CC(C)C)NC(=O)OCC)c2)c1 [2m, Diethyl((2R,2′R)-((2R,2′R)-(((buta-1,3-diyne-1,4-diylbis(3,1-phenylene))bis(azanediyl))bis(carbonyl))bis(pyrrolidine-2,1-diyl))bis(4-methyl-1-oxopentane-1,2-diyl))dicarbamate] | > 10 µM | – | – | –
10 | CCOC(=O)N[C@@H](C(=O)N1CCC[C@H]1C(=O)Nc1cccc(C#CC#Cc2cccc(NC(=O)[C@@H]3CCCN3C(=O)[C@H](NC(=O)OCC)C(C)C)c2)c1)C(C)C [2n, Diethyl((2R,2′R)-((2S,2′S)-(((buta-1,3-diyne-1,4-diylbis(3,1-phenylene))bis(azanediyl))bis(carbonyl))bis(pyrrolidine-2,1-diyl))bis(3-methyl-1-oxobutane-1,2-diyl))dicarbamate] | > 20 µM | – | – | fold more active than 2b [1]: about 6 fold
11 | COC(=O)N[C@@H](CC(C)C)C(=O)N1CCC[C@H]1C(=O)Nc1cccc(C#CC#Cc2cccc(NC(=O)[C@@H]3CCCN3C(=O)[C@H](CC(C)C)NC(=O)OC)c2)c1 [2o, Dimethyl((2S,2′S)-((2S,2′S)-(((buta-1,3-diyne-1,4-diylbis(3,1-phenylene))bis(azanediyl))bis(carbonyl))bis(pyrrolidine-2,1-diyl))bis(4-methyl-1-oxopentane-1,2-diyl))dicarbamate] | > 20 µM | – | – | –
12 | COC(=O)N[C@H](CC(C)C)C(=O)N1CCC[C@H]1C(=O)Nc1cccc(C#CC#Cc2cccc(NC(=O)[C@@H]3CCCN3C(=O)[C@@H](CC(C)C)NC(=O)OC)c2)c1 [2p, Dimethyl((2R,2′R)-((2S,2′S)-(((buta-1,3-diyne-1,4-diylbis(3,1-phenylene))bis(azanediyl))bis(carbonyl))bis(pyrrolidine-2,1-diyl))bis(4-methyl-1-oxopentane-1,2-diyl))dicarbamate] | > 200 µM | > 200 µM | >200 000 nM | fold more active than 2o [1]: about 3 × 10^5 fold
13 | CCOC(=O)N[C@H](CC(C)C)C(=O)N1CCC[C@H]1C(=O)Nc1cccc(C#CC#Cc2cccc(NC(=O)[C@@H]3CCCN3C(=O)[C@@H](CC(C)C)NC(=O)OCC)c2)c1 [2q, Diethyl((2R,2′R)-((2S,2′S)-(((buta-1,3-diyne-1,4-diylbis(3,1-phenylene))bis(azanediyl))bis(carbonyl))bis(pyrrolidine-2,1-diyl))bis(4-methyl-1-oxopentane-1,2-diyl))dicarbamate] | > 200 µM | > 200 µM | >200 000 nM | HCV RNA replication reduced to (relative to control) [5]: 56%; cell viability (nuclei staining with propidium iodide) (HCV NS5A (Con1)): not affected; NS5A protein levels by indirect immunofluorescence (HCV NS5A (Con1)): almost undetectable levels
14 | COC(=O)N[C@H](C(=O)N1CCC[C@H]1c1nc(-c2ccc(-c3ccc(-c4c[nH]c([C@@H]5CCCN5C(=O)[C@@H](NC(=O)OC)C(C)C)n4)cc3)cc2)c[nH]1)C(C)C [daclatasvir, reference compound] | 17.7 µM | 17.7 µM | 17 700 nM | –
